Published values pooled from the literature.
Lines come from different studies, so protocols differ.
Target: Cyclin-G-associated kinase (GAK, Homo sapiens, UniProt O14976)
Residues used in one study (O14976 1-1311): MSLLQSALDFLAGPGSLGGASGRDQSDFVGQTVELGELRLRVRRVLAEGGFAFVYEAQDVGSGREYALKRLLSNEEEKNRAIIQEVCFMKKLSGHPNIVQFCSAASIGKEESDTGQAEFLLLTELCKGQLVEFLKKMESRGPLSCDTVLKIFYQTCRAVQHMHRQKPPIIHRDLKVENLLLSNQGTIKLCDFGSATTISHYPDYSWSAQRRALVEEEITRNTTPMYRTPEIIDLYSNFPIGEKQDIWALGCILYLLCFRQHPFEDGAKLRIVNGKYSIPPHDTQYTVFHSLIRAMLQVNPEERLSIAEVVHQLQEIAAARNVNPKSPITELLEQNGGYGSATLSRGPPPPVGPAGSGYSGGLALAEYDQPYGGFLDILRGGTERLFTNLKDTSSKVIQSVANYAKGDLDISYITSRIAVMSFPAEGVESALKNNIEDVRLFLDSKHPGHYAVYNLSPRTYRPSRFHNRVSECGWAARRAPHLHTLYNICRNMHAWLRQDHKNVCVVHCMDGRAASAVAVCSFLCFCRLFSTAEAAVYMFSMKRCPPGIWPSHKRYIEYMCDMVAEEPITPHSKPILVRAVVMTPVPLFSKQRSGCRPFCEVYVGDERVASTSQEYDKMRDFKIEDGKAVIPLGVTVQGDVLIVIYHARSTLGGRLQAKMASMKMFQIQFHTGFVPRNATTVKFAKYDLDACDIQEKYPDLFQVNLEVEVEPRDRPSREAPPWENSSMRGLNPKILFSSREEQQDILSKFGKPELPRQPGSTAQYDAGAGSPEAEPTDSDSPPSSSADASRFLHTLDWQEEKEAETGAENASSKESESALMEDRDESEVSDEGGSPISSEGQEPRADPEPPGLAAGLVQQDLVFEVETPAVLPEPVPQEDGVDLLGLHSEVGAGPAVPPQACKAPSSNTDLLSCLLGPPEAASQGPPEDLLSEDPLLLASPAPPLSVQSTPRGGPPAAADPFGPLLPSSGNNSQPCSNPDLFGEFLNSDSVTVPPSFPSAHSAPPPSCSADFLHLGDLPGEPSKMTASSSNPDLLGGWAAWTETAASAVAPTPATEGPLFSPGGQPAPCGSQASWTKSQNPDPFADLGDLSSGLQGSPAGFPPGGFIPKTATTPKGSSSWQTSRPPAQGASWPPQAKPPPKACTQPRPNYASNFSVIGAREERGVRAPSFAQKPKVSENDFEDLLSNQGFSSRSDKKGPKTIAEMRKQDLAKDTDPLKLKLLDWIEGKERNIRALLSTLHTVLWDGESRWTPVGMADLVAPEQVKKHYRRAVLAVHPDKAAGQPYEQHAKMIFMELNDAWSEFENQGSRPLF

C=CC(=O)N1CCC(C(=O)NCC(=O)N2CCN(c3nc(-c4cnc(N)nc4C(F)F)nc(N4CCOCC4)n3)CC2)CC1
remaining binding (binding, competition with immobilised ligand; 1 µM): 100%

CN(C)c1ncc(F)c(-c2cnn3ncccc23)n1
remaining binding (binding; 1 µM): 100%

N#CC1(c2ccccn2)CCN(Cc2cc(C(=O)N3CCCC3)c(=O)n3ccccc23)CC1
remaining binding (cell-free assay, competition with immobilised ligand; 1 µM): 100%

O=C(c1ccc(Nc2ncc(Cl)c(-c3cc4ccccc4s3)n2)cc1)N1CCC(N2CCCC2)CC1
remaining binding (binding, competition with immobilised ligand; 1 µM): 48%

CNC(=O)[C@@H]1CC[C@@H](n2c(-c3ccc4cnccc4c3)nc3ccc(C(=O)NCc4cccc(C(N)=O)c4)cc32)C1
remaining binding (binding, competition with immobilised ligand; 1 µM): 100%

O=C(O)c1cc(-c2ccc(C3CCNCC3)cc2)c2ccc(-c3ccc(C(F)(F)F)cc3)cc2c1
remaining binding (cell-free assay, competition with immobilised ligand; 1 µM): 100%

Cc1cnc(Nc2ccc(C(=O)N3CCC(N4CCCC4)CC3)cc2)nc1-c1cc2ccccc2s1
remaining binding (binding, competition with immobilised ligand; 1 µM): 8.2%

CCS(=O)(=O)c1cc2cc(C[C@](O)(CC(C)(C)c3ccc(F)cc3C(N)=O)C(F)(F)F)[nH]c2cn1
remaining binding (cell-free assay, competition with immobilised ligand; 1 µM): 100%

O=C(NCCCN1CCOCC1)c1ccc(Nc2ncc(Cl)c(-c3ccc(Cl)s3)n2)cc1
remaining binding (binding, competition with immobilised ligand; 1 µM): 15%

Cc1cnn2ncc(-c3ccnc(N(C)C)n3)c2c1
remaining binding (binding; 1 µM): 52%

c1cncc(-c2cccc(Nc3nccc(NC4CCCCC4)n3)c2)c1
remaining binding (binding, competition with immobilised ligand; 10 µM): 42%

C[C@@H](c1cccc(C#N)c1)n1cc(Cl)cc(C(N)=O)c1=N
remaining binding (cell-free assay, competition with immobilised ligand; 1 µM): 100%

C[C@@H]1CCN(c2nccc(-c3cnn4ncccc34)n2)C1
remaining binding (binding; 1 µM): 40%

O=C(Nc1c[nH]nc1C(=O)NC1CCNCC1)c1cc(F)cc(F)c1
remaining binding (binding, competition with immobilised ligand; 1 µM): 90%

CN1CCN(c2cnc3c(C4CCN(C(=O)c5ccc(OC(F)(F)F)cc5N)CC4)ncnc3c2)CC1
remaining binding (cell-free assay, competition with immobilised ligand; 1 µM): 100%

CN(c1nccc(-c2cnn3ncccc23)n1)C1CC1
remaining binding (binding; 1 µM): 100%

COc1cnc(Nc2cccc(S(N)(=O)=O)c2)nc1N1CCN(c2ccccc2)C(=O)C1
remaining binding (binding, competition with immobilised ligand; 1 µM): 57%

Cn1nc(C(=O)NCc2ccc(C(=O)O)cc2)cc1-c1ccc2[nH]ccc2c1
remaining binding (cell-free assay, competition with immobilised ligand; 0.1 µM): 90%

F[C@@H]1CCN(c2nccc(-c3cnn4ncccc34)n2)C1
remaining binding (binding; 1 µM): 85%

CC(=O)N1CCC(c2ccc(C(=O)NC3=NCCN3)cc2C(F)(F)F)CC1
remaining binding (cell-free assay, competition with immobilised ligand; 1 µM): 97%

c1cnn2ncc(-c3ccnc(N4CCC45COC5)n3)c2c1
remaining binding (binding; 1 µM): 56%

C[C@@H](c1ccc(-n2cnc3c(N)ncnc32)cc1)N1CCc2nn(C)c(Cc3ccccc3)c2C1=O
remaining binding (binding, competition with immobilised ligand; 0.1 µM): 99%
